{"source": "ChEMBL document CHEMBL1148175", "about": "“Immunostimulant agents from Andrographis paniculata” (1993)", "assay_type_in_all_cases": "functional", "key": {"[1]": {"system": "Mus musculus", "test": "Immunostimulant activity in sheep RBC-immunized BALB/c albino mouse assessed as hemagglutininating antibody titer at 4 mg/kg, ip administered on day 7 and 3 prior to immunization measured after 5 days by microtiter hemagglutinination technique", "settings": "route intraperitoneal", "how_it_was_run": "(§1)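 Compound dissolved in 0.05 M phosphate buffer pH 7.2 with 0.1 M NaCl, given orally daily for 7 days or ip on days -7 and -3, then ip immunization with 1×10^8 SRBC. Serum from retro-orbital bleed on day 5; twofold dilutions mixed with 1% SRBC, 1.5-2 h at room temperature. Titer = reciprocal of highest dilution giving 50% agglutination. Two experiments, four mice each.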"}, "[2]": {"system": "Mus musculus", "test": "Immunostimulant activity in sheep RBC-immunized BALB/c albino mouse assessed as hemolytic plaque-forming cells per 10^5 spleen cells at 4 mg/kg, ip administered on day 7 and 3 prior to immunization measured after 5 days", "settings": "route intraperitoneal", "how_it_was_run": "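Following ip dosing on days -7 and -3 and ip SRBC (1×10^8) on day 0, splenic hemolytic plaques counted on day 5 by Jerne-Nordin technique, duplicate per mouse. Group means expressed as PFC/10^5 spleen cells. Three experiments with four animals each; Student's t-test.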"}, "[3]": {"system": "Mus musculus", "test": "Immunostimulant activity in sheep RBC-immunized BALB/c albino mouse assessed as delayed-type hypersensitivity response-related right foot pad thickness at 4 mg/kg, ip administered on day 7 and 3 prior to immunization measured after 5 days relative to non-immunized foot pad thickness", "settings": "route intraperitoneal", "how_it_was_run": "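Mice (BALB/c, either sex, 20-22 g; four per group) immunized ip with 1×10^8 SRBC on day 0; on day 5 challenged with 1×10^8 SRBC (50 μl) in right foot pad. Foot pad thickness read 24 h later; reaction in mm = right (SRBC) minus PBS-injected pad. Compound in PBS pH 7.2 given ip on days -7 and -3. Student's t-test.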"}, "[4]": {"system": "Mus musculus", "test": "Nonspecific immunostimulant activity in sheep RBC-immunized BALB/c albino mouse assessed as macrophage migration index at 4 mg/kg, ip administered on day 7 and 3 prior to immunization measured after 18 to 24 hrs", "settings": "route intraperitoneal", "how_it_was_run": "(§2)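 Peritoneal exudate cells from dosed mice (oral daily 7 days, or ip on days -7 and -3) packed in microhematocrit capillaries and allowed to migrate 18-24 h in a migration chamber. MMI = ratio of migration areas, control vs. treated animals. Two experiments, four mice each.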"}, "[5]": {"system": "Mus musculus", "test": "Nonspecific immunostimulant activity in sheep RBC-immunized BALB/c albino mouse assessed as phagocytosis of [14C] leucine labeled Escherichia coli at 4 mg/kg, ip administered on day 7 and 3 prior to immunization", "settings": "route intraperitoneal", "how_it_was_run": "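Peritoneal macrophages from mice dosed ip on days -7 and -3 incubated in vitro with E. coli labelled with 14C-leucine (sp. act. 190 mCi/mmol). Uptake expressed as percentage incorporation of 14C-leucine. Three experiments, four animals each.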"}, "[6]": {"system": "Mus musculus", "test": "Nonspecific immunostimulant activity in sheep RBC-immunized BALB/c albino mouse assessed as [3H]thymidine uptake by splenic lymphocytes at 4 mg/kg, ip administered on day 7 and 3 prior to immunization by liquid scintillation counting", "settings": "route intraperitoneal", "how_it_was_run": "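Spleen cells from ip-treated mice (days -7, -3) at 1.5×10^6 cells/ml in complete RPMI-1640 with fetal calf serum, cultured in triplicate 3 days at 37° under 5% CO2, then pulsed 18 h with 1 μCi 3H-thymidine. Incorporation counted by scintillation, reported as cpm ± SD.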"}, "[7]": {"system": "Mus musculus", "test": "Immunostimulant activity in sheep RBC-immunized BALB/c albino mouse assessed as macrophage migration index at 1 mg/kg, po administered daily for 7 days measured after 18 to 24 hrs", "how_it_was_run": "as §2"}, "[8]": {"system": "Mus musculus", "test": "Immunostimulant activity in sheep RBC-immunized BALB/c albino mouse assessed as hemagglutininating antibody titer at 1 mg/kg, po administered daily for 7 days by microtiter hemagglutinination technique", "how_it_was_run": "as §1"}}}
{"smiles": "C=C1CC[C@@H]2[C@](C)(CO)[C@H](O)CC[C@@]2(C)[C@@H]1C/C=C1/C(=O)OC[C@H]1O", "note": "[ANDROGRAPHOLIDE]", "values": [{"measurement": "Activity", "setting": "[1]", "value": 1536}, {"measurement": "Activity", "setting": "[2]", "value": 128}, {"measurement": "Activity", "setting": "[3]", "value": 2.5, "unit": "mm"}, {"measurement": "Activity", "setting": "[4]", "value": 2.84}, {"measurement": "Activity", "setting": "[5]", "value": 55.56, "unit": "%"}, {"measurement": "Activity", "setting": "[6]", "value": 6486, "unit": "cpm"}, {"measurement": "Activity", "setting": "[7]", "value": 1.6}, {"measurement": "Activity", "setting": "[8]", "value": 1280}]}
{"smiles": "C=C1CC[C@@H]2[C@](C)(CO[C@@H]3O[C@H](CO)[C@@H](O)[C@H](O)[C@H]3O)CCC[C@@]2(C)[C@@H]1CCC1=CCOC1=O", "note": "[NEOANDROGRAPHOLIDE]", "values": [{"measurement": "Activity", "setting": "[1]", "value": 1638.4}, {"measurement": "Activity", "setting": "[4]", "value": 2.51}, {"measurement": "Activity", "setting": "[7]", "value": 1.9}, {"measurement": "Activity", "setting": "[8]", "value": 1365.33}]}
